The source of these data is ChEMBL document CHEMBL4732107, “Synthesis and anticancer activity evaluation of naphthalene-substituted triazole spirodienones” (Eur J Med Chem, 2021).

Usually IC50 stands for the point on the concentration scale where inhibition reaches its midpoint.

One data set has as its system A549. Description: Antiproliferative activity against human A549 cells assessed as reduction in cell viability measured after 5 days by beckman coulter counting method. The following applies: A549, 120 h. Format: functional, cell-based. In short, it runs like this:
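Cells kept in DMEM with 10% FBS, 4 mM glutamine, 1 mM sodium pyruvate, penicillin/streptomycin and amphotericin, at 37 °C in 5% CO2. Seeded at 20,000 per well, then exposed to 5 concentrations for 5 days, with DMSO as vehicle. Viable cells counted on a cell viability analyzer. Viability expressed as treated/vehicle count, and IC50 taken from dose-response curves.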

Data set [1] has as its system MDA-MB-231. Description: Cell cycle arrest in human MDA-MB-231 cells assessed as accumulation at G2 phase at 1 uM measured after 24 hrs by propidium iodide staining based flow cytometry (reference value: 5.77%). Format: functional. Summed up: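 MDA-MB-231 cells were seeded at 5 × 10^5 cells/mL and treated for 24 h. They were then trypsinized and washed twice in cold PBS. Cells were resuspended in PBS, stained with PI for 15 min at room temperature in the dark, and analyzed by flow cytometry.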
In general terms: A flow cytometer gives signals particle by particle.

Data set [2] deals with MDA-MB-231. The data set can be described thus: Induction of apoptosis in human MDA-MB-231 cells measured after 24 hrs by annexin V-FITC/propidium iodide staining based flow cytometry. The format is functional, cell-based. The following applies: dose 0.1-1 µM.
Data set [3] has as its system MDA-MB-231. Description: Induction of apoptosis in human MDA-MB-231 cells assessed as early apoptotic cells at 1 uM measured after 24 hrs by annexin V-FITC/propidium iodide staining based flow cytometry (reference value: 1.49%). Format: functional.
A short description of data set [4]: Acute toxicity in Kunming mouse assessed as clinical change in fur at 40 mg/kg, ip administered as single dose. The following applies: in vivo. The format is organism-based. Summed up: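 Kunming mice in four groups (n = 8, half male, half female) got one intraperitoneal dose of 10, 20 or 40 mg/kg, or vehicle. Body weights were recorded daily after dosing. Eyes, skin and fur were checked for clinical signs. Mortality was recorded. Mice were dissected to look for ascites and to assess liver volume.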

Data set [5] is described as follows: Toxicity in mouse implanted with mouse 4T1 cells assessed as increase in spleen size at 2 mg/kg, ip administered daily for 12 days measured post last dose. Format: organism-based. As to conditions: in vivo, 288 h, time 12 day. In short, it runs like this:
(§1)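 Orthotopic 4T1-bearing mice (n = 6 per group) were dosed i.p. daily with vehicle, compound at 1 or 2 mg/kg, or doxorubicin at 1 mg/kg. At the end of treatment, tumors and major organs (liver, spleen) were harvested and photographed. Sections were H&E stained and examined by microscope.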

A short description of data set [6]: Toxicity in mouse implanted with mouse 4T1 cells assessed as extramedullary hematopoiesis in liver at 2 mg/kg, ip administered daily for 12 days measured post last dose by H and E staining based microscopic analysis. As to conditions: in vivo, 288 h, time 12 day. The format is organism-based. Summed up: as §1

`O=C1C=CC2(C=C1)OCC(=O)N2c1nc(-c2cccc3ccccc23)nn1-c1ccccc1`: the half-maximal inhibitory concentration (IC50) in the data set with A549 was 80 nM. Also, the Activity in the data set with MDA-MB-231 [1] is 23.87%; with MDA-MB-231 [2], “Dose-dependent effect”; with MDA-MB-231 [3], 22.2%; in data set [4], “Non-Toxic”; in data set [5], “Toxic”; in data set [6], “Toxic”.
